Measurements as given in ChEMBL document CHEMBL1128437, “Derivatives of 17-phenyl-18,19,20-trinorprostaglandin F2 alpha isopropyl ester: potential antiglaucoma agents” (J Med Chem, 1995).
“And” between values parts separate entries of the source, which are not always exact repeats. Equal values may be shown once.

What was measured:
Felis catus [1] = organism: Felis catus; test: Concentration giving half-maximal contraction of the cat iris sphincter muscle was determined in vitro; format: functional
Outline: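 Compounds were tested as hydrolysed free acids on isolated cat iris sphincter in organ baths. Bath solution was bicarbonate physiological saline with glucose plus indomethacin 2.8 × 10⁻⁶ M, atropine 10⁻⁷ M and propranolol 10⁻⁶ M. Resting tension was 150 mg, with at least 30 min equilibration. Cumulative dosing was at 5–10 min intervals. Isometric contraction was normalised to each tissue's maximum, averaged over four preparations, and fitted with a Hill equation for EC50.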

Felis catus [2] = organism: Felis catus; test: The mean area between curves for Intraocular Pressure (IOP) measured in treated and control eyes. The effect was tested in cats at a dose of 3.0 (ug/eye); format: functional
Outline: (§1)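 Domestic female cats, 2–3 kg, trained for IOP measurement. One eye received a topical drop (20 µL) of drug in 0.9% NaCl with 0.5% polysorbate 80; the other eye received vehicle. IOP was read by pneumatonometer under oxibuprocain local anaesthesia before dosing and at 1, 3, 6 and 23 h. The maximal treated-minus-control difference was taken. Area between curves is the treated-eye AUC minus control-eye AUC, per animal.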

Felis catus [3] = organism: Felis catus; test: The maximal difference in Intraocular Pressure (IOP) between treated and control eyes. The effect was tested in cats at a dose of 1.0 (ug/eye); format: functional; outline: as §1
Felis catus [4] = organism: Felis catus; test: The mean area between curves for Intraocular Pressure (IOP) measured in treated and control eyes. The effect was tested in cats at a dose of 1.0 (ug/eye); format: functional; outline: as §1
Monkey [5] = test: The maximal difference in Intraocular Pressure (IOP) measured in treated and control eyes. The effect was tested in monkey at a dose of 3.0 (ug/eye); format: functional, Cercopithecidae
Outline: (§2)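 Cynomolgus monkeys trained for IOP measurement were sedated with ketamine (2–3 mg/kg) for transport and seated in restraint chairs under oxibuprocain local anaesthesia. One eye received a 10 µL drop of drug in 0.9% NaCl/0.5% polysorbate 80; the fellow eye received vehicle. IOP was read by pneumatonometer calibrated for monkey eyes before dosing and at 1, 2, 4 and 6 h. Matched-pair t test, n = 6.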

Monkey [6] = test: The mean area between curves for Intraocular Pressure (IOP) measured in treated and control eyes. The effect was tested in monkey at a dose of 3.0 (ug/eye); format: functional, Cercopithecidae; outline: as §2
Felis catus [7] = organism: Felis catus; test: The maximal difference in […] pupil diameter between treated and control eyes. The effect was tested in cats at a dose of 1.0 (ug/eye); format: functional
Outline: (§3)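 Trained female cats, 2–3 kg, were dosed unilaterally with one 20 µL topical drop of drug in 0.9% NaCl/0.5% polysorbate 80, with vehicle in the contralateral eye. Horizontal pupil diameter was measured with a millimetre ruler under constant 10 lux illumination before dosing and at 1, 3, 6 and 23 h. Reported as maximal treated–control difference or as area between curves, per animal.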

Felis catus [8] = organism: Felis catus; test: The mean area between curves for Intraocular Pressure (IOP) measured in treated and control eyes. The effect was tested in cats at a dose of 10.0 (ug/eye); format: functional; outline: as §1
Oryctolagus cuniculus [9] = organism: Oryctolagus cuniculus; test: The maximal difference in conjunctival hyperemia between treated and control eyes. The effect was tested in rabbit at a dose of 0.5 (ug/eye)
Felis catus [10] = organism: Felis catus; test: The maximal difference in Intraocular Pressure (IOP) between treated and control eyes. The effect was tested in cats at a dose of 10.0 (ug/eye); format: functional; outline: as §1
Felis catus [11] = organism: Felis catus; test: The mean ocular irritation in the treated eyes. An arbitrary scale of from 0 to 3 was used, 0 indicates absence of irritation and 3 complete closure of the lids. The effect was tested in cats at a dose of 10.0 (ug/eye); format: functional
Outline: (§4)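 Ocular irritation was scored in the treated eye of trained female cats, 2–3 kg. Drug was given as one topical 20 µL drop in 0.9% NaCl with 0.5% polysorbate 80. The contralateral eye got vehicle only.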

Felis catus [12] = organism: Felis catus; test: The mean ocular irritation in the treated eyes. An arbitrary scale of from 0 to 3 was used, 0 indicates absence of irritation and 3 complete closure of the lids. The effect was tested in cats at a dose of 3.0 (ug/eye); format: functional; outline: as §4
Oryctolagus cuniculus [13] = organism: Oryctolagus cuniculus; test: The mean area between curves for conjunctival hyperemia between treated and control eyes. The effect was tested in rabbit at a dose of 0.5 (ug/eye)
Felis catus [14] = organism: Felis catus; test: The mean area between curves for pupil diameter between treated and control eyes. The effect was tested in cats at a dose of 3.0 (ug/eye); format: functional; outline: as §3
Felis catus [15] = organism: Felis catus; test: The mean area between curves for pupil diameter between treated and control eyes. The effect was tested in cats at a dose of 1.0 (ug/eye); format: functional; outline: as §3
Felis catus [16] = organism: Felis catus; test: The maximal difference in […] pupil diameter between treated and control eyes. The effect was tested in cats at a dose of 3.0 (ug/eye); format: functional; outline: as §3
Felis catus [17] = organism: Felis catus; test: The mean area between curves for pupil diameter between treated and control eyes. The effect was tested in cats at a dose of 10.0 (ug/eye); format: functional; outline: as §3
Felis catus [18] = organism: Felis catus; test: The maximal difference in […] pupil diameter between treated and control eyes. The effect was tested in cats at a dose of 10.0 (ug/eye); format: functional; outline: as §3
Felis catus [19] = organism: Felis catus; test: The maximal difference in Intraocular Pressure (IOP) between treated and control eyes. The effect was tested in cats at a dose of 3.0 (ug/eye); format: functional; outline: as §1
Felis catus [20] = organism: Felis catus; test: The mean ocular irritation in the treated eyes. An arbitrary scale of from 0 to 3 was used, 0 indicates absence of irritation and 3 complete closure of the lids. The effect was tested in cats at a dose of 1.0 (ug/eye); format: functional; outline: as §4
Monkey [21] = test: The maximal difference in Intraocular Pressure (IOP) measured in treated and control eyes. The effect was tested in monkey at a dose of 1.0 (ug/eye); format: functional, Cercopithecidae; outline: as §2
Monkey [22] = test: The mean area between curves for Intraocular Pressure (IOP) measured in treated and control eyes. The effect was tested in monkey at a dose of 1.0 (ug/eye); format: functional, Cercopithecidae; outline: as §2
Oryctolagus cuniculus [23] = organism: Oryctolagus cuniculus; test: The maximal difference in conjunctival hyperemia between treated and control eyes. The effect was tested in rabbit at a dose of 0.1 (ug/eye)
Oryctolagus cuniculus [24] = organism: Oryctolagus cuniculus; test: The mean area between curves for conjunctival hyperemia between treated and control eyes. The effect was tested in rabbit at a dose of 0.1 (ug/eye)
Monkey [25] = test: The maximal difference in Intraocular Pressure (IOP) measured in treated and control eyes. The effect was tested in monkey at a dose of 10.0 (ug/eye); format: functional, Cercopithecidae; outline: as §2
Monkey [26] = test: The mean area between curves for Intraocular Pressure (IOP) measured in treated and control eyes. The effect was tested in monkey at a dose of 10.0 (ug/eye); format: functional, Cercopithecidae; outline: as §2

EC50 (Felis catus [1]; Felis catus, Sphincter muscle) [nM]	Structure (SMILES)	I ABC (Felis catus [2])	Imax (Felis catus [3]) [mmHg]	I ABC (Felis catus [4])	Imax (Monkey [5]) [mmHg]	I ABC (Monkey [6])	Pmax (Felis catus [7]) [mm]	I ABC (Felis catus [8])	Hmax (Oryctolagus cuniculus [9])	Imax (Felis catus [10]) [mmHg]	Irritation (Felis catus [12]) [arbitrary units]	H ABC (Oryctolagus cuniculus [13])	P ABC (Felis catus [14])	P ABC (Felis catus [15])	Pmax (Felis catus [16]) [mm]	P ABC (Felis catus [17])	Pmax (Felis catus [18]) [mm]	Imax (Felis catus [19]) [mmHg]	Irritation (Felis catus [20]) [arbitrary units]	also measured
40	Cc1ccc(CCC(O)/C=C/[C@@H]2[C@@H](C/C=C\CCCC(=O)O)[C@@H](O)C[C@H]2O)cc1 (some centres undefined)	–	–	–	–	–	–	–	–	–	–	–	–	–	–	–	–	–	–	–
2100	O=C(O)CCC/C=C\C[C@@H]1[C@@H](/C=C/[C@H](O)CCc2ccc(Br)cc2)[C@H](O)C[C@@H]1O	–	–	–	–	–	–	–	–	–	–	–	–	–	–	–	–	–	–	–
6.7	CCCCC[C@H](O)/C=C/[C@@H]1[C@@H](C/C=C\CCCC(=O)O)[C@@H](O)C[C@H]1O [DINOPROST]	–	–	–	–	–	–	–	–	–	–	–	–	–	–	–	–	–	–	–
0.71	O=C(O)CCC/C=C\C[C@@H]1[C@@H](/C=C/C(O)CCc2ccccc2)[C@H](O)C[C@@H]1O (some centres undefined)	–	–	–	–	–	–	–	–	–	–	–	–	–	–	–	–	–	–	–
–	CC(C)OC(=O)CCC/C=C\C[C@@H]1[C@@H](/C=C/[C@@H](O)CCc2cccc(Br)c2)[C@H](O)C[C@@H]1O	-42.5	-1	-12.9	-2	-6.5	< 6.3	<-49	<1.5	<-3.3	0.3	4.8	<-125	<-99	< -6.8	<-138	< -6.7	-2.7	0.2	Irritation (Felis catus [11]): 0.2 arbitrary units
–	O=C(O)CCC/C=C\C[C@@H]1[C@@H](/C=C/C(O)CCc2cccc(Br)c2)[C@H](O)C[C@@H]1O (some centres undefined)	–	–	–	–	–	–	–	–	–	–	–	–	–	–	–	–	–	–	EC50 (Felis catus [1]): 33 nM and 4.9 nM
4.3	Cc1cccc(CCC(O)/C=C/[C@@H]2[C@@H](C/C=C\CCCC(=O)O)[C@@H](O)C[C@H]2O)c1 (some centres undefined)	–	–	–	–	–	–	–	–	–	–	–	–	–	–	–	–	–	–	–
–	CC(C)OC(=O)CCC/C=C\C[C@@H]1[C@@H](/C=C/[C@@H](O)CCc2ccccc2)[C@H](O)C[C@@H]1O	–	2.7	<36.9	-2.9	-5.9	< 9.7	–	<1.5	–	–	<-4	–	-126	–	–	–	–	0	Imax (Monkey [21]): <-3.3 mmHg; I ABC (Monkey [22]): <-5.8
–	CC(C)OC(=O)CCC/C=C\C[C@@H]1[C@@H](/C=C/[C@@H](O)CCc2ccc(Br)cc2)[C@H](O)C[C@@H]1O	–	0.3	3.4	–	–	< -1.5	<-25	<0.5	<-3	–	1.2	–	-18.1	–	-80	< -6	–	0	Hmax (Oryctolagus cuniculus [23]): <1.1; Irritation (Felis catus [11]): 0.3 arbitrary units; H ABC (Oryctolagus cuniculus [24]): <2.2
35	O=C(O)CCC/C=C\C[C@@H]1[C@@H](/C=C/[C@@H](O)CCc2ccc(Br)cc2)[C@H](O)C[C@@H]1O	–	–	–	–	–	–	–	–	–	–	–	–	–	–	–	–	–	–	–
–	CC(C)OC(=O)CCC/C=C\C[C@@H]1[C@@H](/C=C/[C@H](O)CCc2cccc(Br)c2)[C@H](O)C[C@@H]1O	-6.2	<1.2	0.2	-1.4	-6	< -3.8	–	<1.2	–	0	<2	<-71	<-50.3	< -5.3	–	–	-2	0	–
–	Cc1ccc(CC[C@H](O)/C=C/[C@@H]2[C@@H](C/C=C\CCCC(=O)OC(C)C)[C@@H](O)C[C@H]2O)cc1	-28	-1	-4.3	<-1.6	-3.8	< -3.5	–	<1.5	–	0	4.4	<-73	<-46	< -6	–	–	-1.3	0.2	Imax (Monkey [25]): -1.5 mmHg; I ABC (Monkey [26]): -3.5
–	CC(C)OC(=O)CCC/C=C\C[C@@H]1[C@@H](/C=C/[C@@H](O)CCc2ccc(-c3ccccc3)cc2)[C@H](O)C[C@@H]1O	<-99.3	-1	-10	<0.8	3	< -1.5	–	<0.4	–	1.6	1.2	<-4.9	<-18.3	-0.8	–	–	<-6	0.8	Hmax (Oryctolagus cuniculus [23]): 0.2; Imax (Monkey [25]): <1.4 mmHg; H ABC (Oryctolagus cuniculus [24]): 0.2; I ABC (Monkey [26]): <6.1
–	CC(C)OC(=O)CCC/C=C\C[C@@H]1[C@@H](/C=C/[C@H](O)CCc2ccc(-c3ccccc3)cc2)[C@H](O)C[C@@H]1O	–	<-1	-8.3	–	–	0.5	-2	<0.5	-0.3	–	0.7	–	1.8	–	-3.8	< -0.8	–	–	–
–	Cc1cccc(CC[C@H](O)/C=C/[C@@H]2[C@@H](C/C=C\CCCC(=O)OC(C)C)[C@@H](O)C[C@H]2O)c1	8	-1	-17	<-0.6	-0.1	< -6.8	14.1	<1.6	2.3	0.1	<4.9	<-122	<-85	< -8.3	<-149	< -8.8	1.2	0.3	Imax (Monkey [21]): <-2.5 mmHg; Irritation (Felis catus [11]): 0 arbitrary units; I ABC (Monkey [22]): -3.6
–	CC(C)OC(=O)CCC/C=C\C[C@@H]1[C@@H](/C=C/[C@H](O)CCc2ccc(Br)cc2)[C@H](O)C[C@@H]1O	<-17	-1	-14	–	–	< -2.2	-10	<0.7	<-2	0.2	0.6	-2.2	-27	-0.7	-23	< -2.3	<-2	0.5	Hmax (Oryctolagus cuniculus [23]): 0.2; Irritation (Felis catus [11]): 0 arbitrary units; H ABC (Oryctolagus cuniculus [24]): 0.3
